Among the data in ChEMBL document CHEMBL1123457, “Effect of methoxy substitution on the adrenergic activity of three structurally related alpha 2-adrenoreceptor antagonists” (J Med Chem, 1986) are pA2, Potency and pD2 values, retold here.

Some results are limits rather than exact numbers.

The first assay has as its target T1, Adrenergic receptor alpha-2 (Rattus norvegicus, UniProt P22086+P19328+P22909).
T1 sequence (P22086 whole entry): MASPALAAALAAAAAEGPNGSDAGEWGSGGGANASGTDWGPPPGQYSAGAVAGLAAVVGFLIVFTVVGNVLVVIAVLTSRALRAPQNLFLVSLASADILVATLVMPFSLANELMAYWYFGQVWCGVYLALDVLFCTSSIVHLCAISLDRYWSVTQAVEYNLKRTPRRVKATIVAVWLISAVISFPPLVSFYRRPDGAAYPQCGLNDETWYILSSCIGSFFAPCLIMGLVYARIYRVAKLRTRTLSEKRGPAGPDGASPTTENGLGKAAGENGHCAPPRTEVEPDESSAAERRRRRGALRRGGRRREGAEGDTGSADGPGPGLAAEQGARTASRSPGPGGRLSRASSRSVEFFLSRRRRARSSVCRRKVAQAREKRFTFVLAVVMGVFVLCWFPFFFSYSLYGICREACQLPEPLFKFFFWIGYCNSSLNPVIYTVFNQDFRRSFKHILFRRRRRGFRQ
T1 sequence (P19328 whole entry): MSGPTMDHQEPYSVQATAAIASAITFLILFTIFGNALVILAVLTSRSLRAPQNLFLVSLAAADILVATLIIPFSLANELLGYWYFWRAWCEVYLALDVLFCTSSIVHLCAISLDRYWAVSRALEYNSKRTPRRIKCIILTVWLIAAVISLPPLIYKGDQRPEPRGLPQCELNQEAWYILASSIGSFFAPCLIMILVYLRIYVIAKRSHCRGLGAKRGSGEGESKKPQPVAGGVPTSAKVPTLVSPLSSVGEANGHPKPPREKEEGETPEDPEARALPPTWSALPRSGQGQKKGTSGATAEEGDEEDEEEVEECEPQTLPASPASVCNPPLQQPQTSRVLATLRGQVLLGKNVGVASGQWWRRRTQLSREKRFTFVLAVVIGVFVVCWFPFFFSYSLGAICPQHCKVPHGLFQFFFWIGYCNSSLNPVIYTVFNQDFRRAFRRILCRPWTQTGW
T1 sequence (P22909 whole entry): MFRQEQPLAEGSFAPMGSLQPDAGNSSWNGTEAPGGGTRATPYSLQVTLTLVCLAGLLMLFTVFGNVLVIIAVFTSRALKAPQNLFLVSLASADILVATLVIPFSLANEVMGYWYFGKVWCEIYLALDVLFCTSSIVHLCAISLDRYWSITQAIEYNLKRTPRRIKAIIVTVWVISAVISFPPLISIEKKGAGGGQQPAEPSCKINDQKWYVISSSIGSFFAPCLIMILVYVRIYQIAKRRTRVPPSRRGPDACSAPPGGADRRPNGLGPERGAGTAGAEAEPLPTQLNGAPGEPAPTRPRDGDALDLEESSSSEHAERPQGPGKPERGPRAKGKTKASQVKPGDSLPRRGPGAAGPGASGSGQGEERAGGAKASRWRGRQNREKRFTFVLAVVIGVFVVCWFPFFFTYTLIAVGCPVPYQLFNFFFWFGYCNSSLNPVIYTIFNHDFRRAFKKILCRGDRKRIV
Nature of the assay: Antagonist potency towards alpha-2 adrenergic receptor in the rat electrically stimulated vas deferens with reference to P-aminoclonidine. Type of assay: functional, tissue-based.
As usually defined, the pA2 is the negative logarithm of the molar antagonist concentration that doubles the agonist concentration needed for the same response. Higher therefore signals higher antagonist potency. The compound `COC1(C2=NCCN2)COc2ccccc2O1` (configuration not stated) returned a pA2 of 9.92.

Compound `c1ccc2c(c1)OCC(CN1CCCCC1)O2` (configuration not stated) [PIPEROXAN] had a pA2 of 7.54.

As to `COC1(CN2CCCCC2)COc2ccccc2O1` (configuration not stated), the pA2 was 5.19.

Another assay concerns the target T2, Adrenergic receptor alpha-1 (Rattus norvegicus, UniProt P15823+P23944+P43140).
T2 sequence (P15823 whole entry): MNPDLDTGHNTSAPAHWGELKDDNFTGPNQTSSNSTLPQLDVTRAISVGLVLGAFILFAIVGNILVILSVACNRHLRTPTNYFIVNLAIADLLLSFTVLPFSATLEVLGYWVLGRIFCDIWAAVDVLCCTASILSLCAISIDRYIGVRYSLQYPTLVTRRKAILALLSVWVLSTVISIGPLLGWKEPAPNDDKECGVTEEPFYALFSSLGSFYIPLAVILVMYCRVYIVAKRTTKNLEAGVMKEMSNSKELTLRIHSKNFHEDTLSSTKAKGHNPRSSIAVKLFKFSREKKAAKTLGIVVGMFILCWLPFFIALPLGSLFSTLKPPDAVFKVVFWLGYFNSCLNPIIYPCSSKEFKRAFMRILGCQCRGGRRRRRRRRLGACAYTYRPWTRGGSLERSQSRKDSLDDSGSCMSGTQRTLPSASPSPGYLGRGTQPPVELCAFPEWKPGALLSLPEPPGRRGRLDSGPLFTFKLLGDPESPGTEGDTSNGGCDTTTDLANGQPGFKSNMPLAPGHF
T2 sequence (P23944 whole entry): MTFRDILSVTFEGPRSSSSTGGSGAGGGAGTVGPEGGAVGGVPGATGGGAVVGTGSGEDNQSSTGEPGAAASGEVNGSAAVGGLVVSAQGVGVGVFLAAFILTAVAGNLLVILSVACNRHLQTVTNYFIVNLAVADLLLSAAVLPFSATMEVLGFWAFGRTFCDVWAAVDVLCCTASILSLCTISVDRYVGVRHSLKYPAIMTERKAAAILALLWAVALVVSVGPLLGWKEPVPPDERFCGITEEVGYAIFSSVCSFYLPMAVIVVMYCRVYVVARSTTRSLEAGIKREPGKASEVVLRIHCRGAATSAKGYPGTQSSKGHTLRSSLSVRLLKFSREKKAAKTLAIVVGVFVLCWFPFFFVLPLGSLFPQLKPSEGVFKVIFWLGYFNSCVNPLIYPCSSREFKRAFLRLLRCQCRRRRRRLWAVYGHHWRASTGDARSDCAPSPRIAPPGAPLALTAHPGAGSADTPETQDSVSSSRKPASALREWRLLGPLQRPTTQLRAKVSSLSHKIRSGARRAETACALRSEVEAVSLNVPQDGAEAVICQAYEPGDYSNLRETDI
T2 sequence (P43140 whole entry): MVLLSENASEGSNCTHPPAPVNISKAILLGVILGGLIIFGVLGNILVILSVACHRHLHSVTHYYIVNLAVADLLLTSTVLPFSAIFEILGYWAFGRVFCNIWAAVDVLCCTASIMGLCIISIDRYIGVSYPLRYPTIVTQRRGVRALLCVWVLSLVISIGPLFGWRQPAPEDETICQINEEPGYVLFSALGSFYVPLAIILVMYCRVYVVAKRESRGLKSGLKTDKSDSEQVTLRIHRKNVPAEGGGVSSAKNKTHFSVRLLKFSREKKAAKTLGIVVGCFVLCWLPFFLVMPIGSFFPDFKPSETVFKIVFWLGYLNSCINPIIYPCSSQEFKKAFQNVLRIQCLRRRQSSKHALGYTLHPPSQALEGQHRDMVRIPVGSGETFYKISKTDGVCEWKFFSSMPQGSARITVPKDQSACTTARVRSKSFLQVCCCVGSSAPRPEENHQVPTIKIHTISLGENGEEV
Nature of the assay: Antagonist potency towards alpha-1 adrenergic receptor in the rat electrically stimulated vas deferens with reference to phenylephrine. It is filed as functional, tissue-based.
`COC1(C2=NCCN2)COc2ccccc2O1` (configuration not stated) showed a pA2 of 7.43.

For the compound `COC1(CN2CCCCC2)COc2ccccc2O1` (configuration not stated), the pA2 is below 4.48.

The next assay has as its target T3, Adrenergic receptor alpha-1 (Rattus norvegicus) (UniProt P15823+P23944+P43140). Nature of the assay: Agonist potency towards alpha-1 adrenergic receptor in the rat isolated electrically stimulated vas deferens with reference to phenylephrine (postjunctional). Type of assay: functional, tissue-based. The gist of the method:
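Vas deferens in Krebs solution (NaCl 118 mM, KCl 4.7 mM, CaCl2 2.5 mM, KH2PO4 1.2 mM, MgSO4 0.6 mM, NaHCO3 25 mM, dextrose 11.1 mM), gassed with 95% O2/5% CO2, at 30 °C. Intramural nerves stimulated with 3-ms rectangular pulses, 40 V, 0.1 Hz. Contractions recorded isometrically.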
The compound `COC1(C2=NCCN2)COc2ccccc2O1` (configuration not stated) gave a Potency of 0.

`c1ccc2c(c1)OCC(CN1CCCCC1)O2` (configuration not stated) [PIPEROXAN] returned a Potency of 0.

Turning to `c1ccc2c(c1)OCC(C1=NCCN1)O2` (configuration not stated), the Potency was found to be 0.

In turn, `Clc1ccc(OCC2=NCCN2)cc1Cl` yielded a Potency of 0.16.

The target of another assay is T3, Adrenergic receptor alpha-1 (Rattus norvegicus). Nature of the assay: Antagonist potency towards alpha-1 adrenergic receptor in the rat isolated electrically stimulated vas deferens with reference to pA2 idazoxan (postjunctional). It is filed as functional, tissue-based.
The compound `COC1(C2=NCCN2)COc2ccccc2O1` (configuration not stated) returned a Potency of 8.3.

As for `c1ccc2c(c1)OCC(CN1CCCCC1)O2` (configuration not stated) [PIPEROXAN], the Potency was 4.8.

In the case of `c1ccc2c(c1)OCC(C1=NCCN1)O2` (configuration not stated), the Potency is 1.

Another assay deals with T4, Alpha-2 adrenergic receptor (Mus musculus) (UniProt P30545+Q01338+Q01337). Nature of the assay: Agonist potency towards alpha-2 adrenergic receptor in the mouse isolated electrically stimulated vas deferens with reference to clonidine (prejunctional). Type of assay: functional, tissue-based. The gist of the method:
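Mouse vas deferens from adult male MFI mice (>30 g), 0.5 g initial tension, in magnesium-free Krebs at 30 °C, gassed 95% O2/5% CO2. Field stimulation at 0.1 Hz with 3-ms pulses; voltage of 100-140 V set to give about 100 mg twitch, recorded isometrically. Repeated cumulative concentration-response curves to clonidine were run until ID50 values were consistent.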
As for `CCN(CC)CC1(OC)COc2ccccc2O1` (configuration not stated), the Potency came to 0.

The compound `COC1(C2=NCCN2)COc2ccccc2O1` (configuration not stated) came in with a Potency of 0.

For the compound `c1ccc2c(c1)OCC(CN1CCCCC1)O2` (configuration not stated) [PIPEROXAN], the Potency is 0.

`COC(Oc1ccc(Cl)c(Cl)c1)C1=NCCN1` (configuration not stated) showed a Potency of 0.

The compound `c1ccc2c(c1)OCC(C1=NCCN1)O2` (configuration not stated) showed a Potency of 0.

`CCN(CC)CC1COc2ccccc2O1` (configuration not stated) displayed a Potency of 0.

In the case of `Clc1ccc(OCC2=NCCN2)cc1Cl`, the Potency is below 0.0008.

Compound `COC1(CN2CCCCC2)COc2ccccc2O1` (configuration not stated) came in with a Potency of 0.

Another assay addresses T4, Alpha-2 adrenergic receptor (Mus musculus). Nature of the assay: Antagonist potency towards alpha-2 adrenergic receptor in the mouse isolated electrically stimulated vas deferens with reference to idazoxan (prejunctional). It is filed as functional, tissue-based. In short, it runs like this: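 Mouse vas deferens (adult male MFI mice, >30 g) under 0.5 g tension in magnesium-free Krebs, 30 °C, 95% O2/5% CO2. Field stimulation at 0.1 Hz, 3-ms pulses, 100-140 V giving about 100 mg twitch, isometric recording. Twitches were inhibited by 110 nM clonidine in the Krebs.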
Take `CCN(CC)CC1(OC)COc2ccccc2O1` (configuration not stated): the Potency turned out to be 0.0037.

`COC1(C2=NCCN2)COc2ccccc2O1` (configuration not stated) yielded a Potency of 11.3.

As to `c1ccc2c(c1)OCC(CN1CCCCC1)O2` (configuration not stated) [PIPEROXAN], the Potency is 0.29.

As for `COC(Oc1ccc(Cl)c(Cl)c1)C1=NCCN1` (configuration not stated), the Potency was found to be 0.0021.

`c1ccc2c(c1)OCC(C1=NCCN1)O2` (configuration not stated): the Potency came to 1.

In the case of `CCN(CC)CC1COc2ccccc2O1` (configuration not stated), the Potency is 0.033.

The compound `Clc1ccc(OCC2=NCCN2)cc1Cl` came in with a Potency of 0.018.

`COC1(CN2CCCCC2)COc2ccccc2O1` (configuration not stated): the Potency is 0.00065.

For the next assay, the species on record is Rattus norvegicus. Nature of the assay: Agonist potency of phenylephrine in rat isolated anococcygeus muscle. Type of assay: functional, Muscle tissue.
In turn, `CNC[C@H](O)c1cccc(O)c1` [PHENYLEPHRINE] registered a pD2 of 6.54.

The next assay relates to Adrenergic receptor alpha-1 (Rattus norvegicus). Nature of the assay: Agonist potency towards alpha-1 adrenergic receptor in the rat isolated anococcygeus with reference to phenylephrine (postjunctional).
Turning to `COC1(CN2CCCCC2)COc2ccccc2O1` (configuration not stated), the Potency stood at 0.

The next assay deals with T3, Adrenergic receptor alpha-1 (Rattus norvegicus). Nature of the assay: Antagonist potency towards alpha-1 adrenergic receptor in the rat isolated anococcygeus with reference to pA2 idazoxan (postjunctional).
The compound `CCN(CC)CC1(OC)COc2ccccc2O1` (configuration not stated) came in with a Potency below 0.012.

`COC(Oc1ccc(Cl)c(Cl)c1)C1=NCCN1` (configuration not stated): the Potency worked out at 0.063.

In turn, `CCN(CC)CC1COc2ccccc2O1` (configuration not stated) had a Potency of 0.52.

The test system of another assay is Adrenergic receptor alpha-1 (Rattus norvegicus). The assay is described as above.
In turn, `COC1(CN2CCCCC2)COc2ccccc2O1` (configuration not stated) displayed a Potency below 0.012.

The test system of another assay is Adrenergic receptor alpha-1 (Mus musculus). Nature of the assay: Agonist potency towards alpha-1 adrenergic receptor in the mouse isolated electrically stimulated vas deferens with reference to phenylephrine (postjunctional).
`CCN(CC)CC1(OC)COc2ccccc2O1` (configuration not stated) registered a Potency of 0.

Consider `COC(Oc1ccc(Cl)c(Cl)c1)C1=NCCN1` (configuration not stated), for which the Potency worked out at 0.

The compound `CCN(CC)CC1COc2ccccc2O1` (configuration not stated) displayed a Potency of 0.
